Assay results: ChEMBL document CHEMBL1795268, “Synthesis and antimicrobial activity of some novel dicationic sulphonophanes” (2011)
Values after ≈ are worked out from the molar mass of the structure shown. Active and inactive are the calls of the source. No cut-off for these calls is given here.

What was measured:
Candida albicans = test: Antifungal activity against Candida albicans after 48 hrs by agar well diffusion assay; assay type: functional
In short: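 C. albicans, kept on Sabouraud's dextrose agar, was grown in Sabouraud's dextrose broth at 37 °C for 8 h to make the inoculum for agar well diffusion. The MIC was recorded.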

Escherichia coli = test: Antimicrobial activity against Escherichia coli after 24 hrs by agar well diffusion assay; assay type: functional
In short: (§1)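 Bacterial isolates from a university culture collection were grown in Mueller-Hinton broth for 8 h at 37 °C, then swabbed onto nutrient agar plates. Test solutions went into wells cut in the agar, with commercial antibiotics as positive reference. Plates were incubated at 37 °C for 24 h, and the MIC was read from the zones of inhibition.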

Staphylococcus aureus = test: Antimicrobial activity against Staphylococcus aureus after 24 hrs by agar well diffusion assay; assay type: functional; in short: as §1
[1] = molecular target: Gyrase B (Escherichia coli) (UniProt Q6S6F1); test: Inhibition of Escherichia coli DNA gyrase B
Proteus vulgaris = test: Antimicrobial activity against Proteus vulgaris after 24 hrs by agar well diffusion assay; assay type: functional; in short: as §1
Bacillus subtilis = test: Antimicrobial activity against Bacillus subtilis after 24 hrs by agar well diffusion assay; assay type: functional; in short: as §1
Vibrio cholerae = test: Antimicrobial activity against Vibrio cholerae after 24 hrs by agar well diffusion assay; assay type: functional

Structure (SMILES): O=C1c2ccc(cc2)C[n+]2ccn(c2)Cc2ccc(cc2)S(=O)(=O)c2ccc(cc2)Cn2cc[n+](c2)Cc2ccc1cc2.[Br-].[Br-]
- MIC (Candida albicans): 5 µg/mL
- MIC (Escherichia coli): 25 µg/mL
- MIC (Staphylococcus aureus): 15 µg/mL
- inhibition [1]: Active
- MIC (Proteus vulgaris): 30 µg/mL
- MIC (Bacillus subtilis): 15 µg/mL
- MIC (Vibrio cholerae): 5 µg/mL

Structure (SMILES): O=S1(=O)c2ccc(cc2)Cn2cc[n+](c2)Cc2ccc(cc2)-c2cccc(c2)-c2ccc(cc2)C[n+]2ccn(c2)Cc2ccc1cc2.[Br-].[Br-]
- MIC (Candida albicans): 5 µg/mL
- MIC (Escherichia coli): 25 µg/mL
- MIC (Staphylococcus aureus): 30 µg/mL
- MIC (Proteus vulgaris): 20 µg/mL
- MIC (Bacillus subtilis): 15 µg/mL
- MIC (Vibrio cholerae): 25 µg/mL

Structure (SMILES): Clc1ccccc1C(c1ccccc1)(c1ccccc1)n1ccnc1 [CLOTRIMAZOLE]
- MIC (Candida albicans): 5 µg/mL (≈ 14.5 µM)

Structure (SMILES): O=C1c2ccc(cc2)C[n+]2ccn(c2)Cc2ccc(cc2)S(=O)(=O)c2ccc(cc2)Cn2cc[n+](c2)Cc2ccc(cc2)C(=O)c2cccc1c2.[Br-].[Br-]
- MIC (Candida albicans): 15 µg/mL
- MIC (Escherichia coli): 30 µg/mL
- MIC (Staphylococcus aureus): 40 µg/mL
- MIC (Proteus vulgaris): 25 µg/mL
- MIC (Bacillus subtilis): 35 µg/mL
- MIC (Vibrio cholerae): 30 µg/mL

Structure (SMILES): O=S1(=O)c2ccc(cc2)Cn2cc[n+](c2)Cc2ccc(cc2)C[n+]2ccn(c2)Cc2ccc1cc2.[Br-].[Br-]
- MIC (Candida albicans): 25 µg/mL
- MIC (Escherichia coli): 60 µg/mL
- MIC (Staphylococcus aureus): 25 µg/mL
- MIC (Proteus vulgaris): 40 µg/mL
- MIC (Bacillus subtilis): 30 µg/mL
- MIC (Vibrio cholerae): 70 µg/mL

Structure (SMILES): O=C(O)c1cn(C2CC2)c2cc(N3CCNCC3)c(F)cc2c1=O [CIPROFLOXACIN]
- MIC (Escherichia coli): 5 µg/mL (≈ 15.1 µM)
- MIC (Staphylococcus aureus): 5 µg/mL (≈ 15.1 µM)
- MIC (Proteus vulgaris): 10 µg/mL (≈ 30.2 µM)
- MIC (Bacillus subtilis): 5 µg/mL (≈ 15.1 µM)
- MIC (Vibrio cholerae): 10 µg/mL (≈ 30.2 µM)

Structure (SMILES): O=S1(=O)c2ccc(cc2)Cn2cc[n+](c2)Cc2cccc(c2)C[n+]2ccn(c2)Cc2ccc1cc2.[Br-].[Br-]
- MIC (Candida albicans): 40 µg/mL
- MIC (Escherichia coli): 55 µg/mL
- MIC (Staphylococcus aureus): 30 µg/mL
- MIC (Proteus vulgaris): 40 µg/mL
- MIC (Bacillus subtilis): 20 µg/mL
- MIC (Vibrio cholerae): 35 µg/mL

Structure (SMILES): O=S1(=O)c2ccc(cc2)Cn2cc[n+](c2)Cc2ccccc2C[n+]2ccn(c2)Cc2ccc1cc2.[Br-].[Br-]
- MIC (Candida albicans): 20 µg/mL
- MIC (Escherichia coli): 30 µg/mL
- MIC (Staphylococcus aureus): 40 µg/mL
- MIC (Proteus vulgaris): 60 µg/mL
- MIC (Bacillus subtilis): 40 µg/mL
- MIC (Vibrio cholerae): 35 µg/mL

Structure (SMILES): O=S1(=O)c2ccc(cc2)Cn2cc[n+](c2)Cc2ccc(cc2)S(=O)(=O)c2ccc(cc2)C[n+]2ccn(c2)Cc2ccc1cc2.[Br-].[Br-]
- MIC (Candida albicans): 5 µg/mL
- MIC (Escherichia coli): 15 µg/mL
- MIC (Staphylococcus aureus): 5 µg/mL
- inhibition [1]: Active
- MIC (Proteus vulgaris): 15 µg/mL
- MIC (Bacillus subtilis): 10 µg/mL
- MIC (Vibrio cholerae): 10 µg/mL

Structure (SMILES): COc1cc2c(OC)cc1C[n+]1ccn(c1)Cc1ccc(cc1)S(=O)(=O)c1ccc(cc1)Cn1cc[n+](c1)C2.[Br-].[Br-]
- MIC (Candida albicans): 10 µg/mL
- MIC (Escherichia coli): 30 µg/mL
- MIC (Staphylococcus aureus): 10 µg/mL
- MIC (Proteus vulgaris): 30 µg/mL
- MIC (Bacillus subtilis): 15 µg/mL
- MIC (Vibrio cholerae): 40 µg/mL
